Test results as given in paper PMC10213863 (Cell Reports Medicine, 2023).
Where two headings read alike, the source gives them in different places.

Assays:
[1] = system: SLE immune-complex-driven IFN-α response in PBMCs; test: IFN-α release from PBMCs stimulated with SLE patient sera immune complexes; assay type: cell-based, human
[2] = system: ssRNA driven IFN transcripts in human PBMCs; test: ISG expression in human PBMCs stimulated with ssRNA; assay type: cell-based; details: HCQ vs MHV370
Method in brief: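 PBMCs were pre-incubated 30 min with test compound or HCQ, then stimulated with ssRNA at doses from earlier work. RNA was extracted, and ISG transcripts were quantified by qRT-PCR with the 2−ΔΔCt method against 18S rRNA, using biological replicates. Each ISG's induction was normalized to 100% to give a panel signature.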

[3] = system: immune-complex stimulated ISG panel in PBMCs; test: Five-gene ISG panel in PBMCs stimulated with SLE immune complexes; assay type: cell-based, human; details: HCQ 1 μM
Method in brief: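 PBMCs were pre-treated 30 min with test compound, HCQ or 0.1% DMSO, then stimulated 20 h with SLE serum pre-complexed with U-937 necrotic extract. RNA was extracted and ISGs quantified by qRT-PCR with the 2−ΔΔCt method against 18S rRNA, using biological replicates. Global ISG induction was derived by normalizing each ISG's relative induction to 100%.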

[4] = system: IFN-α accelerated NZB/W F1 model; details: cited from earlier work
SLE patients [5] = details: cited from earlier work
SLE patients [6] = details: BLISS trial, cited from earlier work

Compound: CCN(CCO)CCCC(C)Nc1ccnc2cc(Cl)ccc12 (stereo not drawn) [HCQ, hydroxychloroquine, reference compound]
- inhibition of immune-complex-driven IFN-α responses by serum category ([1]; HCQ 1 μM (matched steady-state blood exposure of SLE patients), PBMCs): strongest inhibition of IFN-α responses elicited by dsDNA immune complexes
- fold lower potency than MHV370, immune-complex-induced IFN-α ([1]; HCQ vs MHV370): approximately 1,000 fold
- fold less potent antagonist of ISG expression than MHV370 [2]: 3,300 fold
- expression of a five-panel ISG signature [3]: only mildly effective

Compound: N#Cc1ccc(N2C[C@H](N)C[C@H](C(F)(F)F)C2)c2cccnc12 [M5049]
- efficacy in IFN-α accelerated NZB/W F1 model [4]: showed efficacy

Compound: anifrolumab: antibody drug which interferes with type I IFN signaling
- herpes virus infections in treated patients (SLE patients [5]): increased
- predefined endpoint in phase 3 studies (SLE patients [5]; one of two phase 3 studies): failed to reach its predefined endpoint

Compound: belimumab: antibody drug which interferes with B cell expansion
- SRI (SLE responder index) response rate above placebo (SLE patients [6]; 1 mg/kg): 7%
- SRI (SLE responder index) response rate above placebo (SLE patients [6]; 10 mg/kg): 14%
